Reference: ChEMBL document CHEMBL1123750, “Imidazole anticonvulsants: structure-activity relationships of [(biphenylyloxy)alkyl]imidazoles” (1987)

Legend:
Assay type in all cases: functional
[1] = test system: Mus musculus; assay: Anticonvulsant activity using hexobarbital-induced (100 mg/kg dose was administered intraperitoneally) sleeping time assay evaluated in mice
In short: (§1)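 Groups of 10 fasted mice dosed orally with test compound in 5% acacia/water; at the previously determined time of peak effect, hexobarbital given ip, solubilized with stoichiometric NaOH. Duration of loss of righting reflex monitored. Mean ± SEM for 10 animals, compared against vehicle controls.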

[2] = test system: Mus musculus; assay: Effective dose to produce anticonvulsant activity using horizontal screen test (HS) evaluated in mice after oral administration
In short: (§2)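 Fasted male CF1 mice (20–25 g), oral suspension in 5% acacia/water. Each mouse placed on a screen, rod rotated 180°, and return to the top within 1 min scored. Peak time found at 0.5–4 h. Retest at that time with at least four doses, 12 mice per dose. ED50 by Litchfield–Wilcoxon with 95% confidence limits.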

[3] = test system: Mus musculus; assay: Effective dose to produce anticonvulsant activity using maximal electroshock assay (MES) evaluated in mice after oral administration
In short: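 Mice given oral doses as a suspension in 5% acacia/water. Corneal electroshock (40 mA, 0.1 s, ac). Retest at the time of peak effect with at least four doses, 12 mice per dose. ED50 is for prevention of tonic-extensor convulsions, by Litchfield–Wilcoxon with 95% confidence limits.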

[4] = test system: Mus musculus; assay: Time to peak anticonvulsant effect (TPE) evaluated in mice after oral administration
In short: (§3)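 Three groups of mice given a range of oral doses in 5% acacia/water. Challenged by corneal MES (40 mA, 0.1 s, ac) at 0.5, 1, 2, 3 and 4 h posttreatment. Time of peak protection against seizures recorded.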

[5] = test system: Mus musculus; assay: Effective dpse to produce anticonvulsant activity using horizontal screen test (HS) evaluated in mice after oral administration; in short: as §2
[6] = test system: Mus musculus; assay: Time to peak anticonvulsant effect (TPE) was determined in mice after oral administration; in short: as §3
[7] = test system: Mus musculus; assay: Anticonvulsant activity using hexobarbital-induced (100 mg/kg dose was administered intraperitoneally) sleeping time assay evaluated in mice after oral administration; in short: as §1
[8] = test system: Mus musculus; assay: Anticonvulsant activity using hexobarbital-induced (100 mg/kg dose was administered intraperitoneally)sleeping time assay evaluated in mice; in short: as §1

Row | Structure (SMILES) | Hexobarb ST [1] [min] | ED50 [2] [mg/kg] | ED50 [3] [mg/kg] | TPE [4] [h] | ED50 [5] [mg/kg] | TPE [6] [h] | Hexobarb ST [7] [min] | Hexobarb ST [8] [min]
1 | Cl.c1ccc(-c2ccccc2OCCCn2ccnc2)cc1 | 126.7 | > 280 | 21.3 | 1 |  |  |  | 
2 | Cl.c1ccc(-c2ccccc2OCCCCn2ccnc2)cc1 | 124.3 | > 200 | 29.8 | 0.5 |  |  |  | 
3 | c1ccc(OCCn2ccnc2)cc1 | 434.2 | > 280 | 130 | 4 |  |  |  | 
4 | O=C1NC(=O)C(c2ccccc2)(c2ccccc2)N1 [PHENYTOIN] |  |  | 9.4 | 1 | 210 |  |  | 
5 | CC(O)(Cn1ccnc1)c1ccc2c(c1)Cc1ccccc1-2 (centres undefined) |  |  | 10 |  |  |  |  | 
6 | O=C(Cn1ccnc1)c1ccc2ccccc2c1 [NAFIMIDONE] |  |  | 56 |  |  |  |  | 
7 | Cl.c1ccc(-c2ccccc2OCCn2ccnc2)cc1 |  | 320 | 15.5 |  |  | 1 | 252.1 | 
8 | Cl.c1ccc(-c2ccc(OCCn3ccnc3)cc2)cc1 |  | > 400 | 44 | 2 |  |  |  | 697.5
9 | Cl.c1ccc(-c2cccc(OCCn3ccnc3)c2)cc1 | 334 | > 200 | 20.5 | 4 |  |  |  | 
